The values that follow come from the RNAGym collection of RNA variant scans (doi:10.1126/science.aae0568).

B1: tRNA (parent)
chain: GUUCCGUUGGCGUAAUGGUAACGCGUCUCCCUCCUAAGGAGAAGACUGCGGGUUCGAGUCCCGUACGGAACG

Variants at the floor of the assay were thinned out. Bounds are passed on as bounds.

The series covers variants of B1. Briefly: yeast fitness relative to wild type (ratio to wild type); higher = fitter; tRNA-Arg(CCU), competitive growth, 37 C, YPD. A digest of the protocol: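 Genotype frequency changes were the basis for Darwinian fitness relative to wild type. The frequencies came from 100-nucleotide paired-end sequencing of gene amplicons from the start population and each end population of pooled yeast strains with tRNA-Arg(CCU) gene variants at the native locus. Competition ran in YPD at 37°C for 24 hours in six replicates, genotypes needed ≥ 100 starting reads, and estimates < 0.5 were set to 0.5.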
Regarding C4U G6A A14C A65U, the yeast fitness is ≤ 0.5.

With C4U G10C C30A G50A, the yeast fitness is ≤ 0.5.

Turning to C4U C11U A45U A57U, the yeast fitness turned out to be 0.655.

For C4U C31G C34U A43U, the yeast fitness was determined as 0.786.

On to C4U G25C A45C C46A, for which the yeast fitness came out at 0.733.

In the case of C4U C27U C29G A42C C55G, the yeast fitness was ≤ 0.5.

As to C4U A42G C66A, the yeast fitness is ≤ 0.5.

Turning to C4U G9C G18A U26G A45C, the yeast fitness is ≤ 0.5.

With C4U C29A C31G A42C A45U A69U, the yeast fitness is ≤ 0.5.

Take C4U C11G G18A U26C G52C: the yeast fitness was ≤ 0.5.

On to C4U C31U C61G, for which the yeast fitness came to 0.58.

As for C4U G25A A36C A70G, the yeast fitness is ≤ 0.5.

On to C4U G56A A70C, for which the yeast fitness was 0.754.

Take C4U G6C U7A: the yeast fitness was ≤ 0.5.

Take C4U C11G C24A A36U A43C: the yeast fitness amounted to 0.55.

On to C4U C11U G44C C49U A70U, for which the yeast fitness is ≤ 0.5.

In the case of C4U C24G A36C A70C, the yeast fitness is ≤ 0.5.

Regarding C4U C5A A15U C34U U54C C62U, the yeast fitness was ≤ 0.5.

With C4U C24G C30G C31U U35A A36U G44A G63C, the yeast fitness is 0.654.

As for C4U C31U A43U G48A U53A, the yeast fitness is ≤ 0.5.

On to C4U G23C A36C C55G A57U G67A, for which the yeast fitness was ≤ 0.5.

For C4U C30U U54A, the yeast fitness was ≤ 0.5.

As for C4U A42G, the yeast fitness was 0.868.

With C4U A42C, the yeast fitness worked out at 0.912.

Consider C4U G9A C22G A42U G68C, for which the yeast fitness was ≤ 0.5.

Take C4U C49A C66U: the yeast fitness turned out to be 0.612.

Take C4U U7A C30G C34G A40C A65U: the yeast fitness is ≤ 0.5.

For C4U A43C A65U, the yeast fitness stood at 0.75.

Turning to C4U G44C G67A, the yeast fitness amounted to 0.768.

Take C4U C11A C46U U59C: the yeast fitness was ≤ 0.5.

On to C4U C11U C34G A40C G51C, for which the yeast fitness is 0.534.

Take C4U G12C C49A U64C: the yeast fitness is ≤ 0.5.

With C4U C30A U59C A69C, the yeast fitness came out at 0.568.

With C4U C27G C33U A57G, the yeast fitness is ≤ 0.5.

In the case of C4U G25A C66U, the yeast fitness worked out at 0.75.

For the variant C4U G10C A36U, the yeast fitness was determined as 0.659.

As for C4U G9A G67A, the yeast fitness is 0.598.

C4U C24U C30A: the yeast fitness was 0.597.

Take C4U C60G G63C: the yeast fitness was ≤ 0.5.

For C4U C49A A57C A69U, the yeast fitness is ≤ 0.5.

As for C4U C31G U47C G48C, the yeast fitness is ≤ 0.5.

On to C4U U7A C49U, for which the yeast fitness is 0.58.

Consider C4U C5A G68C, for which the yeast fitness worked out at 0.551.

Take C4U U7A A45U A57G: the yeast fitness is ≤ 0.5.

Consider C4U A42G C49U, for which the yeast fitness stood at 0.704.

Take C4U C11A U28A C31U G51C G56A: the yeast fitness was ≤ 0.5.

For C4U C5A U59C C60G, the yeast fitness was ≤ 0.5.

As to C4U G10A C11G A20G C27G A65U, the yeast fitness is ≤ 0.5.

As to C4U G12A A40U, the yeast fitness was 0.642.

Consider C4U C5G C29U U32A C33U G67U A70G, for which the yeast fitness is 0.54.

For C4U A70G, the yeast fitness stood at 0.941.

Turning to C4U G10A C11G A20G C27G C29U A65U, the yeast fitness was ≤ 0.5.

Take C4U C24G C61U: the yeast fitness was determined as 0.555.

C4U G17A C33G: the yeast fitness was ≤ 0.5.

C4U G25A A65G: the yeast fitness was 0.718.

For the variant C4U A43G C49U G68A, the yeast fitness was ≤ 0.5.

C4U C5G G12A A14U U54A A57U: the yeast fitness is ≤ 0.5.

As for C4U C31U C60A, the yeast fitness is ≤ 0.5.

On to C4U C66A G68C, for which the yeast fitness was determined as 0.546.

Regarding C4U C11G C29U U59G, the yeast fitness was ≤ 0.5.

As for C4U C24G U26A U28G, the yeast fitness stood at 0.539.

Consider C4U G38A, for which the yeast fitness turned out to be 0.919.

Consider C4U G38C, for which the yeast fitness was determined as 0.825.

In the case of C4U G38A U47C, the yeast fitness worked out at 0.501.

As for C4U C11A A37C, the yeast fitness was 0.569.

Consider C4U C31U A37U G67A G68A, for which the yeast fitness was ≤ 0.5.

As to C4U G18C G50A, the yeast fitness was ≤ 0.5.

For C4U C46A G67C, the yeast fitness is ≤ 0.5.

Regarding C4U C5G U28C C61A, the yeast fitness is ≤ 0.5.

For C4U U7A G68A, the yeast fitness was ≤ 0.5.

With C4U C46U A69C, the yeast fitness amounted to 0.817.

Take C4U C46U A69U: the yeast fitness turned out to be 1.16.

On to C4U C22U C27U G58C, for which the yeast fitness was ≤ 0.5.

Regarding C4U C24G C49U C60U C61A, the yeast fitness was 0.58.

With C4U G23C A40U A42G A45G G51C C61U G63A, the yeast fitness was ≤ 0.5.

In the case of C4U C27U C31G C55U, the yeast fitness was ≤ 0.5.

For the variant C4U G12A A14G G18A C30G C46U, the yeast fitness was ≤ 0.5.

Take C4U G12C U28G C62G A70U: the yeast fitness is ≤ 0.5.

For the variant C4U C34U A43C A69U, the yeast fitness turned out to be 0.557.

With C4U C5G A45G, the yeast fitness came to 0.634.

Turning to C4U C5G G9A G51C, the yeast fitness was ≤ 0.5.

Regarding C4U C22U C33U A42C A57G, the yeast fitness is ≤ 0.5.

In the case of C4U G68C, the yeast fitness was found to be 0.963.

C4U G68U: the yeast fitness is 0.888.

On to C4U G68A, for which the yeast fitness was determined as 0.856.

C4U C5A C61U: the yeast fitness turned out to be 0.719.

In the case of C4U C22U, the yeast fitness worked out at 0.76.

As to C4U C11U G25C G41A, the yeast fitness is 0.706.

For C4U C61U A70G, the yeast fitness was found to be 0.777.

For the variant C4U C24A G44C G50C U54G C61G, the yeast fitness is ≤ 0.5.

As to C4U C11G G56C, the yeast fitness was ≤ 0.5.

On to C4U C11U G44C, for which the yeast fitness was determined as 0.702.

For C4U C33G A70G, the yeast fitness is ≤ 0.5.

Consider C4U G18A A21C G48C, for which the yeast fitness is ≤ 0.5.

For the variant C4U C30A A43G, the yeast fitness was 0.728.

As to C4U A45C C61U, the yeast fitness came to 0.738.

Take C4U C27U U35C C61G: the yeast fitness is ≤ 0.5.

Take C4U G6A G25A U53A C66A: the yeast fitness was ≤ 0.5.

As for C4U G48C C66U, the yeast fitness came to 0.729.

Turning to C4U G23A A40C U54A U59A, the yeast fitness is ≤ 0.5.

On to C4U G23C A40U A42G A45G G51C C61U, for which the yeast fitness is ≤ 0.5.

C4U A57U A70U: the yeast fitness came to 0.578.

On to C4U C24G U26A U28G G68C, for which the yeast fitness was ≤ 0.5.

As for C4U C5U, the yeast fitness worked out at 1.01.

On to C4U C5A, for which the yeast fitness came out at 0.796.

C4U G23A G56C A57G G68A: the yeast fitness is ≤ 0.5.

For C4U C22U G23A, the yeast fitness was ≤ 0.5.

In the case of C4U C29U C31U, the yeast fitness was determined as 0.538.

For the variant C4U U7A A20G G23A U26G, the yeast fitness is ≤ 0.5.

On to C4U A45C A69U, for which the yeast fitness came to 0.822.

On to C4U G9A G39A G44C, for which the yeast fitness is ≤ 0.5.

For C4U C24U A36C, the yeast fitness was ≤ 0.5.

For C4U G6A G44C A69U A70G, the yeast fitness is ≤ 0.5.

With C4U C11U C31G C46A G63C A65U, the yeast fitness is ≤ 0.5.

For C4U C31U A40U A69U, the yeast fitness was 0.625.

With C4U C11A A14C U28A C31U A37U G39A A42G, the yeast fitness was 0.645.

C4U G41C C61A: the yeast fitness is ≤ 0.5.

In the case of C4U U7A U13A U32C G44C, the yeast fitness worked out at 0.718.

As for C4U C24U C55U, the yeast fitness was ≤ 0.5.

Take C4U U7A G50C: the yeast fitness was ≤ 0.5.

For C4U C22U A45G C66G, the yeast fitness was ≤ 0.5.

As to C4U G23A U28C G56C, the yeast fitness is ≤ 0.5.

Take C4U C27U A45C G48A G56C: the yeast fitness worked out at 0.612.

For the variant C4U C33A U54C, the yeast fitness was ≤ 0.5.

Take C4U C11G C34U G56A: the yeast fitness was ≤ 0.5.

In the case of C4U G12A C46U, the yeast fitness turned out to be 0.728.

For the variant C4U C22G C27U G50A G63A, the yeast fitness is ≤ 0.5.

For C4U A40U A42U C46U, the yeast fitness is ≤ 0.5.

C4U G12A A40U A69C: the yeast fitness was found to be 0.56.

For C4U C34G G52U, the yeast fitness stood at 0.62.

Consider C4U C11G C29U C62U G67C, for which the yeast fitness is ≤ 0.5.

Regarding C4U G6C A21C C30G C46G, the yeast fitness came out at 0.524.

Turning to C4U C55U C66A, the yeast fitness is ≤ 0.5.

As for C4U G44A G58A, the yeast fitness worked out at 0.974.

For the variant C4U C22G C33A A36C A43G C55G, the yeast fitness was 0.742.

On to C4U G38C G50A A70G, for which the yeast fitness is ≤ 0.5.

For the variant C4U C30U A57G G68A, the yeast fitness came out at 0.525.

Take C4U U7A C30G C34G A40C: the yeast fitness was 0.512.

For the variant C4U A40U G68C, the yeast fitness was found to be 0.68.

With C4U C30A C66U, the yeast fitness amounted to 0.82.

In the case of C4U C27G A45C, the yeast fitness amounted to 0.564.

C4U C34A C46U U47A: the yeast fitness was ≤ 0.5.

C4U C5G G41A: the yeast fitness was found to be 0.505.

On to C4U C34G U35A A42U C60U, for which the yeast fitness is ≤ 0.5.

Turning to C4U G38C C61U C66U, the yeast fitness was ≤ 0.5.

Consider C4U C11G G18C U47A G63A, for which the yeast fitness is ≤ 0.5.

Consider C4U A57G, for which the yeast fitness turned out to be 0.872.

Turning to C4U A57C, the yeast fitness was 0.709.

C4U C55A A65U: the yeast fitness was ≤ 0.5.

In the case of C4U G10C A21G C30A G38C C46U A70C, the yeast fitness was ≤ 0.5.

C4U G9C C33G U54C: the yeast fitness is ≤ 0.5.

In the case of C4U C33U G44A, the yeast fitness is ≤ 0.5.

For C4U C11U A43U C55G, the yeast fitness was ≤ 0.5.

On to C4U C31U C55G U59A, for which the yeast fitness amounted to 0.546.

Take C4U G12A C27G C34A C49A G68U: the yeast fitness was ≤ 0.5.

C4U C27U U64C: the yeast fitness is 0.757.

For C4U G12A A20G C22U A57G, the yeast fitness is ≤ 0.5.

With C4U U7A C22U U54C C66U G68C A69U, the yeast fitness is ≤ 0.5.

As for C4U C5G A15C A42C, the yeast fitness was ≤ 0.5.

Take C4U G12C A21C C29G A36G C46U G58A: the yeast fitness is ≤ 0.5.

As for C4U C5G C29U G63A A65G, the yeast fitness was found to be 0.535.

As to C4U C22G U28A A36U C55G C62U, the yeast fitness was ≤ 0.5.

Regarding C4U C27A C31U C60G, the yeast fitness is ≤ 0.5.

As to C4U G10C, the yeast fitness is 0.625.

Regarding C4U G17A C22U G68C, the yeast fitness is ≤ 0.5.

For the variant C4U G48A U54G, the yeast fitness is ≤ 0.5.

Take C4U G44U: the yeast fitness was 0.757.
